Data as given in ChEMBL document CHEMBL1152452, “Modifications incorporated in CpG motifs of oligodeoxynucleotides lead to antagonist activity of toll-like receptors 7 and 9” (2009).
Active and inactive are the calls of the source. The rule behind the calls is not given here.

Key:
Mus musculus [1] = assay: Immunostimulatory activity in C57BL/6 mouse assessed as inhibition of 5'-CTATCTGACGTTCTCTGT-3'-induced MCP1 production in serum at 2 mg/kg, sc administered 24 hrs prior to 5'-CTATCTGACGTTCTCTGT-3' challenge measured after 2 hrs by Luminex multiplex assay; assay type: functional, organism-based; parameters: dose 2 mg/kg
Method in brief: (§1)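 C57BL/6 mice received 2 mg/kg ODN sc in one flank. After 24 h, the TLR9 agonist ODN was given at 0.5 mg/kg sc in the opposite flank. Blood was drawn 2 h later and serum cytokines/chemokines were quantified by Luminex multiplex assay. Percent inhibition was taken against the agonist alone. Representative of three experiments.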

Mus musculus [2] = assay: Immunostimulatory activity in C57BL/6 mouse assessed as induction of IL10 level in serum at 2 mg/kg, sc after 2 hrs by Luminex multiplex assay; assay type: functional, organism-based; parameters: dose 2 mg/kg
Method in brief: (§2)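 Female C57BL/6 mice, 5–6 weeks old, n = 3, received a single 2 mg/kg subcutaneous ODN injection in the right flank. Blood was taken by retro-orbital bleeding 2 h later. Naive mice served as baseline. Representative of three experiments.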

[3] = molecular target: T1, Toll-like receptor 9 (Mus musculus) (UniProt Q9EQU3); assay: Activation of mouse TLR9 expressed in HEK293 cells assessed as NF-kappaB level at 0.3 ug/mL after 18 hrs by reporter gene assay; assay type: cell-based
T1 sequence (whole entry): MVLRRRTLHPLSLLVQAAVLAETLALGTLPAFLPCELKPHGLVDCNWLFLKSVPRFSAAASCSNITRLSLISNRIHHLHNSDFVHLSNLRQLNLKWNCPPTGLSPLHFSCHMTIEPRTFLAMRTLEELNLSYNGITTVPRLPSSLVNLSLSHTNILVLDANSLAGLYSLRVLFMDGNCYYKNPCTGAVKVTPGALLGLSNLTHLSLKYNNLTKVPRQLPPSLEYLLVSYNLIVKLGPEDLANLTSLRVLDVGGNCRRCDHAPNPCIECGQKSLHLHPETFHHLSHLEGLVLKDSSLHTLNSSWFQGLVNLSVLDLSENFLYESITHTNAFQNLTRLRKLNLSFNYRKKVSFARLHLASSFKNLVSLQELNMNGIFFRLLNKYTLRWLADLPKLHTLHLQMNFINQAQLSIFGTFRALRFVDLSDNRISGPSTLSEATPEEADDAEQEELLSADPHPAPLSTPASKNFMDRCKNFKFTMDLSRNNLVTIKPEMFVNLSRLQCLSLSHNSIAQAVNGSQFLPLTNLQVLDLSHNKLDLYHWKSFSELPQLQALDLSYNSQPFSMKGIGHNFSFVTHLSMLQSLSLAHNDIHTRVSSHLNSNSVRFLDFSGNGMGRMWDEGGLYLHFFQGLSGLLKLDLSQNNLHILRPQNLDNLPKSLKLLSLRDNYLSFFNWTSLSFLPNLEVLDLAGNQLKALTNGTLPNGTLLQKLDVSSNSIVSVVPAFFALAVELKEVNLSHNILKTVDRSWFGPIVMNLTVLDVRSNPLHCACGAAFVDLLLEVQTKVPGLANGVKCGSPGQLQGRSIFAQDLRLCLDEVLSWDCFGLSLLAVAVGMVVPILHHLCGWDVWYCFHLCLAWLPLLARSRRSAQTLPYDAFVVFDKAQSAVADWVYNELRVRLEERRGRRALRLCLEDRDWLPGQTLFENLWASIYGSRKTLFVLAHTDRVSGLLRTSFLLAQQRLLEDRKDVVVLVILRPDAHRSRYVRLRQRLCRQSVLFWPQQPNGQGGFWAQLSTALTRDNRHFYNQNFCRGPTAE
Method in brief: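 HEK293 cells stably expressing mouse TLR9 were transiently transfected with a SEAP reporter for 6 h, then stimulated with ODN at 0.1, 0.3 or 1 μg/mL for 18 h. Reporter expression is given as fold change in NF-κB activity over medium. Representative of two independent experiments.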

Mus musculus [4] = assay: Immunostimulatory activity in C57BL/6 mouse assessed as induction of MIP-1alpha level in serum at 2 mg/kg, sc after 2 hrs by Luminex multiplex assay; assay type: functional, organism-based; parameters: dose 2 mg/kg; method in brief: as §2
Splenocyte = assay: Immunostimulatory activity in C57BL/6 mouse splenocytes assessed as induction of IL12 secretion at 2 to 10 ug/ml after 24 hrs by sandwich ELISA; assay type: functional, cell-based
Method in brief: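 C57BL/6 splenocytes (mice 5–8 weeks) at 5 × 10^6 cells/mL in RPMI complete medium. ODNs dissolved in PBS were added and the cells incubated at 37 °C for 24 h. Supernatant IL-12 or IL-6 was measured by sandwich ELISA. Runs were done two or three times, in duplicate per concentration.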

Mus musculus [5] = assay: Immunostimulatory activity in C57BL/6 mouse assessed as induction of KC level in serum at 2 mg/kg, sc after 2 hrs by Luminex multiplex assay; assay type: functional, organism-based; parameters: dose 2 mg/kg; method in brief: as §2
Mus musculus [6] = assay: Immunostimulatory activity in C57BL/6 mouse assessed as inhibition of 5'-CTATCTGACGTTCTCTGT-3'-induced MIP-1alpha production in serum at 2 mg/kg, sc administered 24 hrs prior to 5'-CTATCTGACGTTCTCTGT-3' challenge measured after 2 hrs by Luminex multiplex assay; assay type: functional, organism-based; parameters: dose 2 mg/kg; method in brief: as §1
Mus musculus [7] = assay: Immunostimulatory activity in C57BL/6 mouse assessed as inhibition of 5'-CTATCTGACGTTCTCTGT-3'-induced IL10 production in serum at 2 mg/kg, sc administered 24 hrs prior to 5'-CTATCTGACGTTCTCTGT-3' challenge measured after 2 hrs by Luminex multiplex assay; assay type: functional, organism-based; parameters: dose 2 mg/kg; method in brief: as §1
Mus musculus [8] = assay: Immunostimulatory activity in C57BL/6 mouse assessed as inhibition of 5'-CTATCTGACGTTCTCTGT-3'-induced IL12 production in serum at 2 mg/kg, sc administered 24 hrs prior to 5'-CTATCTGACGTTCTCTGT-3' challenge measured after 2 hrs by sandwich ELISA; assay type: functional; conditions: C57BL/6, sc, route subcutaneous
Method in brief: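 C57BL/6 mice were pretreated sc in the right flank with 2, 5 or 10 mg/kg ODN. After 24 h, the TLR9 agonist ODN was given at 0.5 mg/kg sc in the left flank. Serum IL-12 was measured by ELISA 2 h later. Representative of two experiments.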

Activity [3]	SMILES	Activity (Mus musculus [1])	Activity (Mus musculus [2])	Activity (Mus musculus [4])	Activity (Splenocyte)	Activity (Mus musculus [5])	Activity (Mus musculus [6])	Activity (Mus musculus [7])	inhibition in vivo at 2 mg/kg (Mus musculus [8]) [%]
inactive	CO[C@@H]1[C@H](OP(=O)(S)OC[C@H]2O[C@@H](n3cc(C)c(=O)[nH]c3=O)C[C@@H]2OP(=O)(S)OC[C@H]2O[C@@H](n3cc(C)c(=O)[nH]c3=O)C[C@@H]2OP(=O)(S)OC[C@H]2O[C@@H](n3ccc(N)nc3=O)C[C@@H]2OP(=O)(S)OC[C@H]2O[C@@H](n3cc(C)c(=O)[nH]c3=O)C[C@@H]2OP(=O)(S)OC[C@H]2O[C@@H](n3ccc(N)nc3=O)C[C@@H]2OP(=O)(S)OC[C@H]2O[C@@H](n3cc(C)c(=O)[nH]c3=O)C[C@@H]2OP(=O)(S)OC[C@H]2O[C@@H](n3cnc4c(=O)[nH]c(N)nc43)C[C@@H]2OP(=O)(S)OC[C@H]2O[C@@H](n3cc(C)c(=O)[nH]c3=O)C[C@@H]2O)[C@@H](COP(=O)(S)O[C@H]2C[C@H](n3ccc(N)nc3=O)O[C@@H]2COP(=O)(S)O[C@H]2C[C@H](n3cnc4c(N)ncnc43)O[C@@H]2COP(=O)(S)O[C@H]2C[C@H](n3cnc4c(=O)[nH]c(N)nc43)O[C@@H]2COP(=O)(S)O[C@H]2C[C@H](n3cc(C)c(=O)[nH]c3=O)O[C@@H]2COP(=O)(S)O[C@H]2C[C@H](n3ccc(N)nc3=O)O[C@@H]2COP(=O)(S)O[C@H]2C[C@H](n3cc(C)c(=O)[nH]c3=O)O[C@@H]2COP(=O)(S)O[C@H]2C[C@H](n3cnc4c(N)ncnc43)O[C@@H]2COP(=O)(S)O[C@H]2C[C@H](n3cc(C)c(=O)[nH]c3=O)O[C@@H]2COP(=O)(S)O[C@H]2C[C@H](n3ccc(N)nc3=O)O[C@@H]2CO)O[C@H]1n1cnc2c(=O)[nH]c(N)nc21 (some centres not stated)	Active	inactive	inactive	Active	inactive	Active	Active	50
inactive	Cc1cn([C@@H]2O[C@H](COP(=O)(S)O[C@H]3C[C@H](n4ccc(N)nc4=O)O[C@@H]3COP(=O)(S)O[C@H]3C[C@H](n4cc(C)c(=O)[nH]c4=O)O[C@@H]3COP(=O)(S)O[C@H]3C[C@H](n4ccc(N)nc4=O)O[C@@H]3COP(=O)(S)O[C@H]3C[C@H](n4cc(C)c(=O)[nH]c4=O)O[C@@H]3COP(=O)(S)O[C@H]3C[C@H](n4cc(C)c(=O)[nH]c4=O)O[C@@H]3COP(=O)(S)O[C@H]3C[C@H](n4cnc5c(=O)[nH]c(N)nc54)O[C@@H]3COP(=O)(S)O[C@H]3C[C@H](n4ccc(N)nc4=O)O[C@@H]3COP(=O)(S)O[C@H]3C[C@H](n4cnc5c(N)ncnc54)O[C@@H]3COP(=O)(S)O[C@H]3C[C@H](n4cnc5c(=O)[nH]c(N)nc54)O[C@@H]3COP(=O)(S)O[C@H]3C[C@H](n4cc(C)c(=O)[nH]c4=O)O[C@@H]3COP(=O)(S)O[C@H]3C[C@H](n4ccc(N)nc4=O)O[C@@H]3COP(=O)(S)O[C@H]3C[C@H](n4cc(C)c(=O)[nH]c4=O)O[C@@H]3COP(=O)(S)O[C@H]3C[C@H](n4cnc5c(N)ncnc54)O[C@@H]3COP(=O)(S)O[C@H]3C[C@H](n4cc(C)c(=O)[nH]c4=O)O[C@@H]3COP(=O)(S)O[C@@H]3C[C@@H](n4ccc(N)nc4=O)O[C@H]3CO)[C@@H](OP(=O)(S)OC[C@H]3O[C@@H](n4cnc5c(=O)[nH]c(N)nc54)C[C@@H]3OP(=O)(S)OC[C@H]3O[C@@H](n4cc(C)c(=O)[nH]c4=O)C[C@@H]3O)[C@H]2O)c(=O)[nH]c1=O (some centres not stated)	Active	inactive	inactive	Active	inactive	Active	Active	50
inactive	CO[C@@H]1[C@H](OP(=O)(S)OC[C@H]2O[C@@H](n3cnc4c(=O)[nH]c(N)nc43)C[C@@H]2OP(=O)(S)OC[C@H]2O[C@@H](n3cc(C)c(=O)[nH]c3=O)C[C@@H]2OP(=O)(S)OC[C@H]2O[C@@H](n3cc(C)c(=O)[nH]c3=O)C[C@@H]2OP(=O)(S)OC[C@H]2O[C@@H](n3ccc(N)nc3=O)C[C@@H]2OP(=O)(S)OC[C@H]2O[C@@H](n3cc(C)c(=O)[nH]c3=O)C[C@@H]2OP(=O)(S)OC[C@H]2O[C@@H](n3ccc(N)nc3=O)C[C@@H]2OP(=O)(S)OC[C@H]2O[C@@H](n3cc(C)c(=O)[nH]c3=O)C[C@@H]2OP(=O)(S)OC[C@H]2O[C@@H](n3cnc4c(=O)[nH]c(N)nc43)C[C@@H]2OP(=O)(S)OC[C@H]2O[C@@H](n3cc(C)c(=O)[nH]c3=O)C[C@@H]2O)[C@@H](COP(=O)(S)O[C@H]2C[C@H](n3cnc4c(N)ncnc43)O[C@@H]2COP(=O)(S)O[C@H]2C[C@H](n3cnc4c(=O)[nH]c(N)nc43)O[C@@H]2COP(=O)(S)O[C@H]2C[C@H](n3cc(C)c(=O)[nH]c3=O)O[C@@H]2COP(=O)(S)O[C@H]2C[C@H](n3ccc(N)nc3=O)O[C@@H]2COP(=O)(S)O[C@H]2C[C@H](n3cc(C)c(=O)[nH]c3=O)O[C@@H]2COP(=O)(S)O[C@H]2C[C@H](n3cnc4c(N)ncnc43)O[C@@H]2COP(=O)(S)O[C@H]2C[C@H](n3cc(C)c(=O)[nH]c3=O)O[C@@H]2COP(=O)(S)O[C@H]2C[C@H](n3ccc(N)nc3=O)O[C@@H]2CO)O[C@H]1n1ccc(N)nc1=O (some centres not stated)	Active	inactive	inactive	Active	inactive	Active	Active	50
